Assay results: ChEMBL document CHEMBL4665858, “New BODIPYs for photodynamic therapy (PDT): Synthesis and activity on human cancer cell lines” (Bioorg Med Chem, 2020)
The source made the active and inactive calls. No cut-off for these calls is given here.

Experiments:
[1] = system: MCF7; experiment: Induction of apoptosis in human MCF7 cells assessed as increase in apoptotic cells at antiproliferative IC50 preincubated for 24 hrs followed by irradiated with green LED for 2 hrs then incubated in dark for 24 hrs in drug free medium by PI staining based flow cytometric analysis; assay type: functional, cell-based
How it was run: (§1)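 PI-stained cells analyzed by flow cytometry (575 nm); apoptotic fraction taken from the sub-G1 peak in log-mode histograms. Untreated controls; 3–5 independent experiments.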

[2] = system: SK-OV-3; experiment: Antimigratory activity against human SK-OV-3 cells assessed as open scratch wound at 2.5 nM incubated for 24 hrs by scratch wound healing based microscopic analysis; assay type: functional, cell-based
[3] = system: SK-OV-3; experiment: Induction of cell cycle arrest in human SK-OV-3 cells assessed as cell cycle distribution at antiproliferative IC50 preincubated for 24 hrs followed by irradiated with green LED for 2 hrs then incubated in dark for 24 hrs in drug free medium by PI staining based flow cytometric analysis; assay type: functional
How it was run: (§2)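 DNA content measured by PI flow cytometry (575 nm) in linear mode to give cell-cycle phase distribution. Untreated controls; 3 independent experiments.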

[4] = system: SK-OV-3; experiment: Antiproliferative activity against human SK-OV-3 cells assessed as reduction in cell viability preincubated for 24 hrs followed by irradiated with green LED for 2 hrs then incubated in dark for 24 hrs in drug free medium by MTT assay; assay type: functional, cell-based; conditions: SK-OV-3, light or radiation study
How it was run: (§3)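 HCT116 and SKOV3 grown in DMEM, MCF7 in RPMI1640, all with 10% FBS. Cells attached 24 h, then exposed 24 h to BODIPY (0.1–200 nM) at 37 °C. Medium replaced by PBS and cells irradiated 2 h with green LED, then held 24 h in the dark in drug-free medium. MTT (2 mg/mL) added for 3 h; DMSO-dissolved formazan read by absorbance. IC50 from dose-response curves; 3–5 independent experiments.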

[5] = system: MCF7; experiment: Induction of cell cycle arrest in human MCF7 cells assessed as cell cycle distribution at antiproliferative IC50 preincubated for 24 hrs followed by irradiated with green LED for 2 hrs then incubated in dark for 24 hrs in drug free medium by PI staining based flow cytometric analysis; assay type: functional; how it was run: as §2
[6] = Drug uptake in human MCF7 cells assessed as intracellular accumulation at 10 uM incubated for 24 hrs spectrophotometric analysis; assay type: ADME, cell-based; conditions: mcf7, 24 h
How it was run: (§4)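 Cells (3 × 10^6 per 75 cm² flask) grown 48 h, then exposed 24 h to BODIPY at 10 µM. Cells trypsinized and lysed in 0.1 M NaOH/1% SDS (5 × 10^6 cells/mL). Absorbance read at λmax; intracellular amount taken from a calibration curve prepared in SDS-lysed cells. 3–5 independent experiments.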

[7] = system: MCF7; experiment: Induction of cell cycle arrest in human MCF7 cells assessed as cell cycle distribution at antiproliferative IC50 incubated for 24 hrs by PI staining based flow cytometric analysis; assay type: functional
[8] = system: HCT-116; experiment: Induction of cell cycle arrest in human HCT116 cells assessed as cell cycle distribution at antiproliferative IC50 preincubated for 24 hrs followed by irradiated with green LED for 2 hrs then incubated in dark for 24 hrs in drug free medium by PI staining based flow cytometric analysis; assay type: functional; how it was run: as §2
[9] = system: MCF7; experiment: Antiproliferative activity against human MCF7 cells assessed as reduction in cell viability preincubated for 24 hrs followed by irradiated with green LED for 2 hrs then incubated in dark for 24 hrs in drug free medium by MTT assay; assay type: functional, cell-based; conditions: MCF7, light or radiation study; how it was run: as §3
[10] = system: HCT-116; experiment: Induction of cell cycle arrest in human HCT116 cells assessed as accumulation at G1 phase at antiproliferative IC50 preincubated for 24 hrs followed by irradiated with green LED for 2 hrs then incubated in dark for 24 hrs in drug free medium by PI staining based flow cytometric analysis; assay type: functional; how it was run: as §2
[11] = system: MCF7; experiment: Induction of apoptosis in human MCF7 cells assessed as increase in apoptotic incubated for 24 hrs by PI staining based flow cytometric analysis; assay type: functional, cell-based
[12] = system: HCT-116; experiment: Induction of apoptosis in human HCT116 cells assessed as increase in apoptotic incubated for 24 hrs by PI staining based flow cytometric analysis; assay type: functional, cell-based
[13] = system: MCF7; experiment: Induction of apoptosis in human MCF7 cells assessed as increase in necrotic cells at antiproliferative IC50 preincubated for 24 hrs followed by irradiated with green LED for 2 hrs then incubated in dark for 24 hrs in drug free medium by PI staining based flow cytometric analysis; assay type: functional, cell-based; how it was run: as §1
[14] = system: SK-OV-3; experiment: Induction of cell cycle arrest in human SK-OV-3 cells assessed as cell cycle distribution at antiproliferative IC50 incubated for 24 hrs by PI staining based flow cytometric analysis; assay type: functional
[15] = system: HCT-116; experiment: Induction of ROS generation in human HCT116 cells at antiproliferative IC50 preincubated for 24 hrs followed by irradiated with green LED for 2 hrs then incubated in dark for 24 hrs in drug free medium by DCFH-DA dye based flow cytometry relative to control; assay type: functional, cell-based
[16] = system: MCF7; experiment: Induction of ROS generation in human MCF7 cells at antiproliferative IC50 preincubated for 24 hrs followed by irradiated with green LED for 2 hrs then incubated in dark for 24 hrs in drug free medium by DCFH-DA dye based flow cytometry relative to control; assay type: functional, cell-based
[17] = system: SK-OV-3; experiment: (§5) Antimigratory activity against human SK-OV-3 cells assessed as open scratch wound at 0.75 nM preincubated for 24 hrs followed by irradiated with green LED for 2 hrs then incubated in dark for 24 hrs in drug free medium by scratch wound healing based microscopic analysis (reference value: 8.68 +/- 0.58%); assay type: functional
[18] = system: MCF7; experiment: Induction of cell cycle arrest in human MCF7 cells assessed as accumulation at G1 phase at antiproliferative IC50 preincubated for 24 hrs followed by irradiated with green LED for 2 hrs then incubated in dark for 24 hrs in drug free medium by PI staining based flow cytometric analysis; assay type: functional; how it was run: as §2
[19] = system: HCT-116; experiment: Antiproliferative activity against human HCT116 cells assessed as reduction in cell viability preincubated for 24 hrs followed by irradiated with green LED for 2 hrs then incubated in dark for 24 hrs in drug free medium by MTT assay; assay type: functional, cell-based; conditions: HCT-116, light or radiation study; how it was run: as §3
[20] = system: SK-OV-3; experiment: Antimigratory activity against human SK-OV-3 cells assessed as open scratch wound at 0.75 nM incubated for 24 hrs by scratch wound healing based microscopic analysis; assay type: functional, cell-based
[21] = system: SK-OV-3; experiment: Induction of ROS generation in human SK-OV-3 cells at antiproliferative IC50 preincubated for 24 hrs followed by irradiated with green LED for 2 hrs measured at the end of irradiation in drug free medium by DCFH-DA dye based flow cytometry relative to control
[22] = system: HCT-116; experiment: Induction of cell cycle arrest in human HCT116 cells assessed as cell cycle distribution at antiproliferative IC50 incubated for 24 hrs by PI staining based flow cytometric analysis; assay type: functional
[23] = system: SK-OV-3; experiment: Induction of apoptosis in human SK-OV-3 cells assessed as increase in apoptotic incubated for 24 hrs by PI staining based flow cytometric analysis; assay type: functional, cell-based
[24] = Drug uptake in human SK-OV-3 cells assessed as intracellular accumulation at 10 uM incubated for 24 hrs spectrophotometric analysis; assay type: ADME, cell-based; conditions: sk-ov-3, 24 h; how it was run: as §4
[25] = Drug uptake in human HCT116 cells assessed as intracellular accumulation at 10 uM incubated for 24 hrs spectrophotometric analysis; assay type: ADME, cell-based; conditions: hct-116, 24 h; how it was run: as §4
[26] = system: SK-OV-3; experiment: Induction of cell cycle arrest in human SK-OV-3 cells assessed as accumulation at G1 phase at antiproliferative IC50 preincubated for 24 hrs followed by irradiated with green LED for 2 hrs then incubated in dark for 24 hrs in drug free medium by PI staining based flow cytometric analysis; assay type: functional; how it was run: as §2
[27] = system: SK-OV-3; experiment: Induction of apoptosis in human SK-OV-3 cells assessed as increase in apoptotic cells at antiproliferative IC50 preincubated for 24 hrs followed by irradiated with green LED for 2 hrs then incubated in dark for 24 hrs in drug free medium by PI staining based flow cytometric analysis; assay type: functional, cell-based; how it was run: as §1
[28] = system: SK-OV-3; experiment: Induction of apoptosis in human SK-OV-3 cells assessed as increase in necrotic cells at antiproliferative IC50 preincubated for 24 hrs followed by irradiated with green LED for 2 hrs then incubated in dark for 24 hrs in drug free medium by PI staining based flow cytometric analysis; assay type: functional, cell-based; how it was run: as §1
[29] = system: SK-OV-3; experiment: Antimigratory activity against human SK-OV-3 cells assessed as open scratch wound at 0.75 nM preincubated for 24 hrs followed by irradiated with green LED for 2 hrs measured immediately in drug free medium by scratch wound healing based microscopic analysis (Rvb 38.27 +/- 3.02%); assay type: functional
[30] = system: SK-OV-3; experiment: Antimigratory activity against human SK-OV-3 cells assessed as open scratch wound at 2.5 nM preincubated for 24 hrs followed by irradiated with green LED for 2 hrs measured immediately in drug free medium by scratch wound healing based microscopic analysis (Rvb 38.27 +/- 3.02%); assay type: functional
[31] = system: SK-OV-3; experiment: as §5, with “2.5” for “0.75”; assay type: functional

Question: For `CC1=C(I)C(C)=[N+]2C1=C(c1ccc(OCCCCBr)cc1)c1c(C)c(I)c(C)n1[B-]2(F)F`, which Activity [1] is on record?
Answer: Active

Question: And the Activity [2]?
Answer: inactive

Question: What about the Activity [3] of the same compound?
Answer: inactive

Question: What about the IC50 [4] of the same compound?
Answer: 3.56 nM

Question: And the Activity [5]?
Answer: inactive

Question: And the Drug uptake [6]?
Answer: Active

Question: What about the Activity [7] of the same compound?
Answer: inactive

Question: What about the Activity [8] of the same compound?
Answer: inactive

Question: And the IC50 [9]?
Answer: 6.88 nM

Question: And the Activity [10]?
Answer: inactive

Question: What about the Activity [11] of the same compound?
Answer: inactive

Question: What about the Activity [12] of the same compound?
Answer: inactive

Question: What about the Activity [13] of the same compound?
Answer: Active

Question: And the Activity [14]?
Answer: inactive

Question: And the Activity [15]?
Answer: inactive

Question: And the Activity [16]?
Answer: inactive

Question: And the Activity [17]?
Answer: 24.81%

Question: And the Activity [18]?
Answer: inactive

Question: And the IC50 [19]?
Answer: 2 nM

Question: What about the Activity [20] of the same compound?
Answer: inactive

Question: And the Activity [21]?
Answer: Active

Question: And the Activity [22]?
Answer: inactive

Question: What about the Activity [23] of the same compound?
Answer: inactive

Question: What about the Drug uptake [24] of the same compound?
Answer: Active

Question: What about the Drug uptake [25] of the same compound?
Answer: Active

Question: What about the Activity [26] of the same compound?
Answer: inactive

Question: And the Activity [27]?
Answer: Active

Question: What about the Activity [28] of the same compound?
Answer: Active

Question: What about the Activity [29] of the same compound?
Answer: 35.19%

Question: Which results are given for `CC1=C(I)C(C)=[N+]2C1=C(c1ccc(OCCCCCCCCBr)cc1)c1c(C)c(I)c(C)n1[B-]2(F)F`?
Answer: Activity [1]: Active; Activity [30]: 37.71%; Activity [2]: inactive; Activity [3]: inactive; IC50 [4]: 15.6 nM; Activity [5]: inactive; Drug uptake [6]: Active; Activity [7]: inactive; Activity [8]: inactive; IC50 [9]: 23.1 nM; Activity [10]: inactive; Activity [11]: inactive; Activity [12]: inactive; Activity [13]: Active; Activity [14]: inactive; Activity [15]: inactive; Activity [16]: inactive; Activity [18]: inactive; IC50 [19]: 11.7 nM; Activity [20]: inactive; Activity [31]: 13.53%; Activity [21]: Active; Activity [22]: inactive; Activity [23]: inactive; Drug uptake [24]: Active; Drug uptake [25]: Active; Activity [27]: Active; Activity [28]: Active
